From PMC8769552 (Science Advances, 2022)

Tests used:
[1] = system: HDAC3; type: biochemical, human; settings: acid-extracted histones from HeLa cells, recombinant HDAC3
Procedure, shortened: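 Histones acid-extracted from HeLa cells (hypotonic sucrose/Triton wash, no-salt EDTA/EGTA step, 0.2 M H2SO4 overnight at 4°C, 20% TCA precipitation). 20 μg histones incubated with 0.2 μg recombinant human HDAC at 37°C for 1 or 4 h in tris buffer (50 mM tris/Cl, 137 mM NaCl, 2.7 mM KCl, 1 mM MgCl2, pH 8). Stopped by boiling 5 min in loading buffer; Western blot readout.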

[2] = system: HeLa cells; assay: Histone lactylation and acetylation in HeLa cells after inhibitor treatment; type: cell-based, human; settings: 5-hour treatment, TMP195 5 μM, NAM 10 mM; for global histone lactylation levels: sodium butyrate 2 mM, TSA 1 μM, apicidin 1 μM
Procedure, shortened: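 HeLa cells treated 5 h with pan-HDAC inhibitors (2 mM or 1 μM), HDAC1–3-selective inhibitor (1 μM), class IIa-selective inhibitor (5 μM) or pan-sirtuin inhibitor (10 mM). Histone lactylation and acetylation by Western blot: blocked in 3% BSA/TBST 1 h at RT, primary antibody overnight at 4°C, LI-COR secondary 1:10,000 for 1 h, Odyssey imaging.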

[3] = system: HEK293T whole-cell lysates; assay: Fluorogenic lysate deacylase assay; type: biochemical, human; settings: 37°C, 60 min; for conversion of AMC substrate by whole-cell lysate: substrate 50 μM, lysate 30 μg per well, NAD+ 500 μM, tris buffer, n = 4
[4] = molecular target: HDAC1 (Homo sapiens, UniProt Q13547); assay: Fluorogenic Michaelis-Menten assay; type: biochemical; settings: K(D-la) versus K(L-la), Ac-LGK-AMC; stated for HDAC1/2
[5] = system: HDAC2; assay: Fluorogenic Michaelis-Menten assay; type: biochemical, human; settings: K(D-la) versus K(L-la), Ac-LGK-AMC; stated for HDAC1/2
[6] = molecular target: HDAC3/NCoR2 (Homo sapiens, UniProt O15379+Q9Y618); assay: Fluorogenic Michaelis-Menten assay; type: biochemical; settings: K(D-la) versus K(L-la), Ac-LGK-AMC
[7] = system: HDAC1–3; assay: Fluorogenic substrate screening assay; type: biochemical, human; settings: substrate 50 μM, HDACs 50 nM, tris buffer, 37°C, 60 min; n = 2

Chain of HDAC3/NCoR2 (O15379 whole entry): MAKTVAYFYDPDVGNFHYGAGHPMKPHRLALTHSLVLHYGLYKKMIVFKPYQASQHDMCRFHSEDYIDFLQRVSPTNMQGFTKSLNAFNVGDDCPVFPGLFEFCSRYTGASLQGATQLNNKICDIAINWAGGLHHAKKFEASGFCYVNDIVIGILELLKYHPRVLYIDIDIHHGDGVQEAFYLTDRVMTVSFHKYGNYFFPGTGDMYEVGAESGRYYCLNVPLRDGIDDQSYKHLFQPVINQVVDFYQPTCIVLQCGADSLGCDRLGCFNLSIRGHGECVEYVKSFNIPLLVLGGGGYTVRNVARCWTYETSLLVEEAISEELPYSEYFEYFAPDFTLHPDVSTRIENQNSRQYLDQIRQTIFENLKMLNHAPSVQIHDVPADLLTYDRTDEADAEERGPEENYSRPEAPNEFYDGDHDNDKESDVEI
Chain of HDAC3/NCoR2 (Q9Y618 389-480 partner limits assumed): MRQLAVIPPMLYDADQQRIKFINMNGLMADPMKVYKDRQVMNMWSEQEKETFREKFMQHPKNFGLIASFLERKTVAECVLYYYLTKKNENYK
Chain of HDAC1 (Q13547 whole entry): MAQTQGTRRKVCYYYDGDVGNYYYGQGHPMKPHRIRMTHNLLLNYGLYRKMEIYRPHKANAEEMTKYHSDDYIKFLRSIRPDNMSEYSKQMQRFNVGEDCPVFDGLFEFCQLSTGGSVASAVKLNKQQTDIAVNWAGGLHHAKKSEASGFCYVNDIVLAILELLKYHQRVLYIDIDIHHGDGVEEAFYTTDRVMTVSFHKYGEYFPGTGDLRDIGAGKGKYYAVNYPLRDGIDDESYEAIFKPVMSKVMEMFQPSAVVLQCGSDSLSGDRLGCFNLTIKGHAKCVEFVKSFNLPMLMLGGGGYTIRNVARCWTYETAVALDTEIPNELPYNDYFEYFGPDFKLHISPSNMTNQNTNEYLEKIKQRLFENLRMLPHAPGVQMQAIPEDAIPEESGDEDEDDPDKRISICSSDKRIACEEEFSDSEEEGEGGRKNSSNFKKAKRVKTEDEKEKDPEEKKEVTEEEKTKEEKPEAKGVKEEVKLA

**Q.** Which “inhibition of HDAC3-mediated decrease of global histone lactylation” value [1] does the source give for `CC(/C=C/C(=O)NO)=C\[C@@H](C)C(=O)c1ccc(N(C)C)cc1` [TSA, trichostatin A] here?
**A.** The value was “could be inhibited”.

**Q.** What about the “global histone lactylation levels” value [2] of the same molecule?
**A.** The value was “increased global histone lactylation levels”.

**Q.** Which “conversion of AMC substrate by whole-cell lysate” value [3] does the source give for Ac-Ala-Pro-Arg-Lys(L-La)-AMC [1b] here?
**A.** The value was “able to remove the lactyl modifications, albeit to a lower extent than the corresponding Kac modification”.

**Q.** Which results are given for Ac-Leu-Gly-Lys(D-La)-AMC [2c]?
**A.** fold higher kcat/KM for 2c than for 2b [4]: > 6 fold; fold higher kcat/KM for 2c than for 2b [5]: > 6 fold; fold higher kcat/KM for 2c than for 2b [6]: 3.5 fold

**Q.** For `CC(C)(CNC(=O)c1cccc(-c2noc(C(F)(F)F)n2)c1)c1coc(-c2ccccc2)n1` [TMP195], which “histone Kac levels” value [2] is on record?
**A.** Its value is “lack of effect”.

**Q.** And the “global histone lactylation levels” value [2]?
**A.** The value was “failed to affect histone lactylation levels substantially”.

**Q.** How did the “conversion of AMC substrate by whole-cell lysate” value [3] turn out when Ac-Ala-Pro-Arg-Lys(D-La)-AMC [1c] was run?
**A.** Its value is “converted to a larger extent than its K(L-la) counterpart”.

**Q.** Which “global histone lactylation levels” value [2] does the source give for `CCCC(=O)[O-].[Na+]` [sodium butyrate] here?
**A.** Its value is “increased global histone lactylation levels”.

**Q.** `CCC(=O)CCCCC[C@@H]1NC(=O)[C@H]2CCCCN2C(=O)[C@H]([C@@H](C)CC)NC(=O)[C@H](Cc2cn(OC)c3ccccc23)NC1=O` [apicidin] was tested. Which “inhibition of HDAC3-mediated decrease of global histone lactylation” value [1] did it give?
**A.** Its value is “could be inhibited”.

**Q.** What about the “global histone lactylation levels” value [2] of the same molecule?
**A.** Its value is “enhanced lactylation”.

**Q.** For `NC(=O)c1cccnc1` [NAM, nicotinamide], which “effect of inhibitor on lysate deacylation of 1a–c” value ([3]; NAM 10 mM, substrates 50 μM) is on record?
**A.** The value was “did not substantially change the outcome of the deacylation events”.

**Q.** What about the “histone Kac levels” value [2] of the same molecule?
**A.** Its value is “does not affect histone Kac levels”.

**Q.** What about the “global histone lactylation levels” value [2] of the same molecule?
**A.** The value was “failed to affect histone lactylation levels substantially”.

**Q.** Ac-Gln-Pro-Lys-Lys(L-La)-AMC [4b] was tested. Which “deacylase activity (AMC release)” value [7] did it give?
**A.** Its value is “measurable activity”.
